Experimental data: ChEMBL document CHEMBL4118285, “Synthesis and antibacterial activity of novel ketolides with 11,12-quinoylalkyl side chains” (2018)
Converted amounts (≈) assume the structure as drawn.

Legend:
Assay type in all cases: functional
[1] = tested on: Staphylococcus aureus; assay: Antibacterial activity against methicillin-sensitive Staphylococcus aureus 11B122 by broth microdilution method
In short: (§1)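 MICs were determined by broth microdilution following CLSI recommendations, with clarithromycin and telithromycin run as reference antibiotics.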

[2] = tested on: Staphylococcus aureus; assay: Antibacterial activity against methicillin-resistant Staphylococcus aureus 11B117 by broth microdilution method
In short: (§2)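 MIC values were determined by broth microdilution following Clinical and Laboratory Standards Institute (CLSI) recommendations.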

[3] = tested on: Staphylococcus epidermidis; assay: Antibacterial activity against methicillin-sensitive Staphylococcus epidermidis 11X315 by broth microdilution method; in short: as §2
[4] = tested on: Staphylococcus epidermidis; assay: Antibacterial activity against methicillin-resistant Staphylococcus epidermidis 11C176 by broth microdilution method; in short: as §2
[5] = tested on: Streptococcus pneumoniae; assay: Antibacterial activity against erythromycin-sensitive Streptococcus pneumoniae 11G364 by broth microdilution method; in short: as §1
[6] = tested on: Streptococcus pneumoniae; assay: Antibacterial activity against erythromycin-resistant Streptococcus pneumoniae 11 J011 by broth microdilution method; in short: as §2
[7] = tested on: Streptococcus pyogenes; assay: Antibacterial activity against erythromycin-sensitive Streptococcus pyogenes 11L264 by broth microdilution method; in short: as §1
[8] = tested on: Streptococcus pyogenes; assay: Antibacterial activity against erythromycin-resistant Streptococcus pyogenes 11 N369 by broth microdilution method; in short: as §2
[9] = tested on: Haemophilus influenzae; assay: Antibacterial activity against azithromycin-sensitive Haemophilus influenzae 11P042 by broth microdilution method; in short: as §1
[10] = tested on: Haemophilus influenzae; assay: Antibacterial activity against azithromycin-resistant Haemophilus influenzae 11Q373 by broth microdilution method; in short: as §2
[11] = tested on: Staphylococcus aureus; assay: Antibacterial activity against methicillin-sensitive Staphylococcus aureus ATCC 29213 by broth microdilution method; in short: as §1
[12] = tested on: Staphylococcus aureus; assay: Antibacterial activity against methicillin-resistant Staphylococcus aureus ATCC 33591 by broth microdilution method; in short: as §2
[13] = tested on: Staphylococcus epidermidis; assay: Antibacterial activity against methicillin-sensitive Staphylococcus epidermidis ATCC 12228 by broth microdilution method; in short: as §1
[14] = tested on: Staphylococcus epidermidis; assay: Antibacterial activity against methicillin-resistant Staphylococcus epidermidis 13-3 by broth microdilution method; in short: as §2
[15] = tested on: Streptococcus pyogenes; assay: Antibacterial activity against […] Streptococcus pyogenes 12-8 by broth microdilution method; in short: as §1
[16] = tested on: Streptococcus pyogenes; assay: Antibacterial activity against methicillin-resistant Streptococcus pyogenes 12-1 by broth microdilution method; in short: as §2
[17] = tested on: Moraxella catarrhalis; assay: Antibacterial activity against clarithromycin-sensitive Moraxella catarrhalis 12-1 by broth microdilution method; in short: as §1
[18] = tested on: Klebsiella pneumoniae; assay: Antibacterial activity against extended spectrum beta-lactamases producing Klebsiella pneumoniae ATCC 700603 by broth microdilution method; in short: as §1
[19] = tested on: Moraxella catarrhalis; assay: Antibacterial activity against clarithromycin-resistant Moraxella catarrhalis 12-2 by broth microdilution method; in short: as §2
[20] = tested on: Escherichia coli; assay: Antibacterial activity against extended spectrum beta-lactamases non-producing Escherichia coli ATCC 25922 by broth microdilution method; in short: as §1
[21] = tested on: Pseudomonas aeruginosa; assay: Antibacterial activity against Pseudomonas aeruginosa ATCC 27853 by broth microdilution method; in short: as §1

Row | Compound | MIC [1] [µg/mL] | MIC [2] [µg/mL] | MIC [3] [µg/mL] | MIC [4] [µg/mL] | MIC [5] [µg/mL] | MIC [6] [µg/mL] | MIC [7] [µg/mL] | MIC [8] [µg/mL] | MIC [9] [µg/mL] | MIC [11] [µg/mL] | MIC [12] [µg/mL] | MIC [13] [µg/mL] | MIC [14] [µg/mL] | MIC [15] [µg/mL] | MIC [16] [µg/mL] | MIC [17] [µg/mL] | MIC [18] [µg/mL] | MIC [19] [µg/mL] | MIC [20] [µg/mL] | MIC [21] [µg/mL] | also measured
1 | CC[C@H]1OC(=O)[C@H](C)C(=O)[C@H](C)[C@@H](O[C@@H]2O[C@H](C)C[C@H](N(C)C)[C@H]2O)[C@](C)(OC)C[C@@H](C)C(=O)[C@H](C)[C@H]2N(CCCOc3cnc4ccccc4c3)C(=O)O[C@]12C | 0.125 (≈ 0.157 µM) | > 64 | 0.062 (≈ 0.0777 µM) | 0.25 (≈ 0.313 µM) | ≤ 0.004 | 0.062 (≈ 0.0777 µM) | 0.008 (≈ 0.01 µM) | 1 (≈ 1.25 µM) | 1 (≈ 1.25 µM) |  |  |  |  |  |  |  |  |  |  |  | MIC [10]: 8 µg/mL (≈ 10 µM)
2 | CC[C@H]1OC(=O)[C@H](C)C(=O)[C@H](C)[C@@H](O[C@@H]2O[C@H](C)C[C@H](N(C)C)[C@H]2O)[C@](C)(OC)C[C@@H](C)C(=O)[C@H](C)[C@H]2N(CC/C=C/c3cncc4cc(OCc5ccccc5)ccc34)C(=O)O[C@]12C |  |  |  |  |  |  |  |  |  | 1 (≈ 1.11 µM) | 8 (≈ 8.89 µM) | 1 (≈ 1.11 µM) | 16 (≈ 17.8 µM) | 0.25 (≈ 0.278 µM) | 8 (≈ 8.89 µM) | 0.5 (≈ 0.555 µM) | > 256 | 8 (≈ 8.89 µM) | > 256 | > 256 | 
3 | CC[C@H]1OC(=O)[C@H](C)C(=O)[C@H](C)[C@@H](O[C@@H]2O[C@H](C)C[C@H](N(C)C)[C@H]2O)[C@](C)(OC)C[C@@H](C)C(=O)[C@H](C)[C@H]2N(CC/C=C/c3cncc4ccc(-c5ccccc5)cc34)C(=O)O[C@]12C |  |  |  |  |  |  |  |  |  | 1 (≈ 1.15 µM) | 4 (≈ 4.6 µM) | 0.5 (≈ 0.575 µM) | 8 (≈ 9.19 µM) | 0.125 (≈ 0.144 µM) | 8 (≈ 9.19 µM) | 0.125 (≈ 0.144 µM) | > 256 | 2 (≈ 2.3 µM) | > 256 | > 256 | 
4 | CC[C@H]1OC(=O)[C@H](C)C(=O)[C@H](C)[C@@H](O[C@@H]2O[C@H](C)C[C@H](N(C)C)[C@H]2O)[C@](C)(OC)C[C@@H](C)C(=O)[C@H](C)[C@H]2N(CCCNc3cnc4ccccc4c3)C(=O)O[C@]12C | 0.5 (≈ 0.627 µM) | > 64 | 0.5 (≈ 0.627 µM) | 0.5 (≈ 0.627 µM) | 0.016 (≈ 0.0201 µM) | 0.5 (≈ 0.627 µM) | 0.031 (≈ 0.0389 µM) | 64 (≈ 80.3 µM) | 8 (≈ 10 µM) |  |  |  |  |  |  |  |  |  |  |  | MIC [10]: 8 µg/mL (≈ 10 µM)
5 | CC[C@H]1OC(=O)[C@H](C)C(=O)[C@H](C)[C@@H](O[C@@H]2O[C@H](C)C[C@H](N(C)C)[C@H]2O)[C@](C)(OC)C[C@@H](C)C(=O)[C@H](C)[C@H]2N(CCCOc3ccc4cccnc4c3)C(=O)O[C@]12C |  |  |  |  |  |  |  |  |  | 0.015 (≈ 0.0188 µM) | 256 (≈ 321 µM) | 0.03 (≈ 0.0376 µM) | > 256 | 0.015 (≈ 0.0188 µM) | > 256 | 0.015 (≈ 0.0188 µM) | 128 (≈ 160 µM) | 64 (≈ 80.2 µM) | 16 (≈ 20.1 µM) | 32 (≈ 40.1 µM) | 
6 | CC[C@H]1OC(=O)[C@@](C)(F)C(=O)[C@H](C)[C@@H](O[C@@H]2O[C@H](C)C[C@H](N(C)C)[C@H]2O)[C@](C)(OC)C[C@@H](C)C(=O)[C@H](C)[C@H]2N(CCCOc3cnc4ccccc4c3)C(=O)O[C@]12C |  |  |  |  |  |  |  |  |  | 0.015 (≈ 0.0184 µM) | 64 (≈ 78.4 µM) | 0.015 (≈ 0.0184 µM) | 128 (≈ 157 µM) | 0.015 (≈ 0.0184 µM) | 64 (≈ 78.4 µM) | 0.015 (≈ 0.0184 µM) | 32 (≈ 39.2 µM) | 64 (≈ 78.4 µM) | 8 (≈ 9.8 µM) | 16 (≈ 19.6 µM) | 
7 | CC[C@H]1OC(=O)[C@H](C)[C@@H](O[C@H]2C[C@@](C)(OC)[C@@H](O)[C@H](C)O2)[C@H](C)[C@@H](O[C@@H]2O[C@H](C)C[C@H](N(C)C)[C@H]2O)[C@](C)(OC)C[C@@H](C)C(=O)[C@H](C)[C@@H](O)[C@]1(C)O [CLARITHROMYCIN] | 0.031 (≈ 0.0414 µM) | > 64 | 0.125 (≈ 0.167 µM) | > 64 | 0.031 (≈ 0.0414 µM) | 64 (≈ 85.6 µM) | 0.016 (≈ 0.0214 µM) | > 64 | 8 (≈ 10.7 µM) | 0.12 (≈ 0.16 µM) | > 256 | 0.06 (≈ 0.0802 µM) | > 256 | 0.03 (≈ 0.0401 µM) | 128 (≈ 171 µM) | 0.008 (≈ 0.0107 µM) | 128 (≈ 171 µM) | > 256 | 16 (≈ 21.4 µM) | 128 (≈ 171 µM) | MIC [10]: 8 µg/mL (≈ 10.7 µM)
8 | CC[C@H]1OC(=O)[C@H](C)C(=O)[C@H](C)[C@@H](O[C@@H]2O[C@H](C)C[C@H](N(C)C)[C@H]2O)[C@](C)(OC)C[C@@H](C)C(=O)[C@H](C)[C@H]2N(CCCCn3cnc(-c4cccnc4)c3)C(=O)O[C@]12C [TELITHROMYCIN] | 0.062 (≈ 0.0764 µM) | > 64 | 0.062 (≈ 0.0764 µM) | 0.031 (≈ 0.0382 µM) | 0.016 (≈ 0.0197 µM) | 0.031 (≈ 0.0382 µM) | 0.008 (≈ 0.00985 µM) | 0.125 (≈ 0.154 µM) | 1 (≈ 1.23 µM) | 0.015 (≈ 0.0185 µM) | > 256 | 0.015 (≈ 0.0185 µM) | > 256 | 0.03 (≈ 0.0369 µM) | > 256 | 0.125 (≈ 0.154 µM) | 64 (≈ 78.8 µM) | > 256 | 8 (≈ 9.85 µM) | 32 (≈ 39.4 µM) | MIC [10]: 4 µg/mL (≈ 4.93 µM)
